The subject of assay [1] is SGC-7901. Briefly: Cytotoxicity against human SGC7901 after 48 hrs by MTT assay. The assay is classed as functional, cell-based. The note with it: SGC-7901, 48 h. An outline of the steps:
(§1)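 Log-phase cells in RPMI 1640 with 10% FBS, diluted to 3 × 10⁴ cells/mL and seeded in 96-well plates. After 24 h at 37 °C, 5% CO₂, samples at pre-set concentrations were added to six wells, with 5-fluorouracil as positive reference. Exposure was 48 h. MTT at 2.5 mg/mL in PBS was added for 4 h, formazan dissolved in DMSO, A570 read. IC50 = concentration giving 50% survival. Three experiments in triplicate, mean ± SD.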

The subject of assay [2] is HepG2. Briefly: Cytotoxicity against human HepG2 after 48 hrs by MTT assay. In kind it is functional, cell-based. As to conditions: HepG2, 48 h. In a few lines:
as §1
A general note: Tetrazolium assays rely on reduction of a dye to a coloured formazan, in cell work by metabolically active cells.

Assay [3] has as its system PC-3. In words: Cytotoxicity against human PC3 after 48 hrs by MTT assay. The assay is classed as functional, cell-based. The note with it: PC-3, 48 h. An outline of the steps: as §1
Assay [4] concerns the target DNA polymerase I, thermostable (Thermus aquaticus, UniProt P19821). In words: Inhibition of Thermus aquaticus taq polymerase.
Assay [5] concerns the target Telomerase reverse transcriptase (Homo sapiens, UniProt O14746). Briefly: Inhibition of telomerase activity expressed in human SGC7901 cells by SYBER green dye based TRAP. In kind it is cell-based, SGC-7901. In a few lines: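 Modified TRAP assay using total cell lysate of SGC-7901 as the telomerase source. Lysate protein was measured by Bio-Rad assay against BSA standards. Extension products were resolved on 10% polyacrylamide gels and stained with SYBR Green. Reported as IC50.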

Assay [6] can be described thus: Selectivity index, ratio of IC50 for Thermus aquaticus taq polymerase to IC50 for telomerase.

Sequence of DNA polymerase I, thermostable (P19821 whole entry): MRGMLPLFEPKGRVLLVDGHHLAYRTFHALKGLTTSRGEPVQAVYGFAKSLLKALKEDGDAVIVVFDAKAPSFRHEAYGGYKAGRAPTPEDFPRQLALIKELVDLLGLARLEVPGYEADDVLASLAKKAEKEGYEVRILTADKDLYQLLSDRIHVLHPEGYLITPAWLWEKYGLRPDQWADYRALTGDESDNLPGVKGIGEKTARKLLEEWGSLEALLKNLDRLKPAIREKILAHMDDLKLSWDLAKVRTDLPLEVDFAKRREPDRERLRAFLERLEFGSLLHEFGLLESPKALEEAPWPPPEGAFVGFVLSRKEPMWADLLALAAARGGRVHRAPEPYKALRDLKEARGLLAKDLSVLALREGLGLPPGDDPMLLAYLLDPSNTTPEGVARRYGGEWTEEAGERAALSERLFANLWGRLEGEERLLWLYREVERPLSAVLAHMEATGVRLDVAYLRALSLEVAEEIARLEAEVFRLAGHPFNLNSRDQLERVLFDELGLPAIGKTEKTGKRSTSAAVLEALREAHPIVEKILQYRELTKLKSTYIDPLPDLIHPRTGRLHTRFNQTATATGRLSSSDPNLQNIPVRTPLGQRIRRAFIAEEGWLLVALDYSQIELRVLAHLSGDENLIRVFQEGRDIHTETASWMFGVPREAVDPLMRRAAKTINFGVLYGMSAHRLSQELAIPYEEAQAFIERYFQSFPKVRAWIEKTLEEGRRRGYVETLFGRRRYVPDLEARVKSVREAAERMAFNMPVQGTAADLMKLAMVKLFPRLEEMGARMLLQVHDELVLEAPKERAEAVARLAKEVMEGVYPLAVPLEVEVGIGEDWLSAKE
Sequence of Telomerase reverse transcriptase (O14746 whole entry): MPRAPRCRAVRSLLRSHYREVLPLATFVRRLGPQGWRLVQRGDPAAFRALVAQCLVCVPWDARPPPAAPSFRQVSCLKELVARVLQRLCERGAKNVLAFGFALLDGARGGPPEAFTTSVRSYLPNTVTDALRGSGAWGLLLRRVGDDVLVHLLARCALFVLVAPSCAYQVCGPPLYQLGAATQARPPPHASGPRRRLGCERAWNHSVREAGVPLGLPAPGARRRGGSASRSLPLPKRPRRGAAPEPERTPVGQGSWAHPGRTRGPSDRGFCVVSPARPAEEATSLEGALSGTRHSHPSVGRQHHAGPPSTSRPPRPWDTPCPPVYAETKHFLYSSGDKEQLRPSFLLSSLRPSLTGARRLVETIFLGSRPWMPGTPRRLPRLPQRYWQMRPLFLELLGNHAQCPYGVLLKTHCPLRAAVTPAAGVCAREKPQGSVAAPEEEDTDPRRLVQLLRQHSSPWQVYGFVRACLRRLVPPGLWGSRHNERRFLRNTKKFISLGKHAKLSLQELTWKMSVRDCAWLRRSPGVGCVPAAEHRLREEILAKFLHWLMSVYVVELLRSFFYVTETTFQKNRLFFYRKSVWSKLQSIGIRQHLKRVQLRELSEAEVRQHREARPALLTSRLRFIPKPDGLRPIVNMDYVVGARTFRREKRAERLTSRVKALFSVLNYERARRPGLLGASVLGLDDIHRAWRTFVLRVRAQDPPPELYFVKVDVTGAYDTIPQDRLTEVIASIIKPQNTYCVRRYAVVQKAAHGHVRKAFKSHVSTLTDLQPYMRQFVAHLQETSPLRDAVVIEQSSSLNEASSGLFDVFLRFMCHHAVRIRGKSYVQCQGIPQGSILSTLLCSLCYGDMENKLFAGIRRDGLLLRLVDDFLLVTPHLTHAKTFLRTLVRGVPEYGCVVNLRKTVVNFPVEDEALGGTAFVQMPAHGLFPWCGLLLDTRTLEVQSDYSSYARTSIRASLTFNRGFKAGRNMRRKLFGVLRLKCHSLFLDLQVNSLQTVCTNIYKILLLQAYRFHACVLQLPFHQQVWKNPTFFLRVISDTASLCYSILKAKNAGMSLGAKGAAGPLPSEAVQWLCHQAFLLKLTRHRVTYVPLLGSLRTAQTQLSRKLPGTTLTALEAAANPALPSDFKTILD

As for `CC1=NN(C(=O)c2ccccc2Cl)C(c2ccccc2O)C1` (stereo not drawn), the 50% inhibitory concentration (IC50) (commonly the point on the concentration scale where inhibition reaches its midpoint) in assay [1] came to 103 µM; in assay [2] it was 95.5 µM; in assay [3] it was 84.2 µM; in assay [4] it was 36 µM.

For the compound `CC1=NN(C(=O)c2ccc(C)cc2)C(c2ccccc2O)C1` (stereo not drawn), the half-maximal inhibitory concentration (IC50) was 51.5 µM in assay [1], 78.9 µM in assay [2], 116 µM in assay [3] and 31.5 µM in assay [5].

As for `CC1=NN(S(=O)(=O)c2ccc(C)cc2)C(c2ccccc2O)C1` (stereo not drawn), the IC50 in assay [1] is 73.6 µM; in assay [2], 66.8 µM; in assay [3], 85.5 µM; in assay [4] it was 30 µM; in assay [5] it was 16.8 µM. The Ratio IC50 in assay [6] stood at 1.9.

Take `CC1=NN(C(=O)c2ccccc2)C(c2ccccc2O)C1` (stereo not drawn): the IC50 in assay [1] turned out to be 21.2 µM; in assay [2] it was 29.4 µM; in assay [3] it was 30.9 µM; in assay [4] it was 8 µM; in assay [5], 4 µM. The Ratio IC50 in assay [6] amounted to 2.

For the compound `CC[n+]1c(-c2ccccc2)c2cc(N)ccc2c2ccc(N)cc21` [HOMIDIUM BROMIDE], the IC50 in assay [5] was 2.6 µM.

Consider `CC1=NN(C(=O)c2ccccc2)C(c2cccc(C)c2O)C1` (stereo not drawn), for which the half-inhibitory concentration (IC50) in assay [1] was 150 µM; in assay [2], 177 µM; in assay [3], 154 µM.

Take `CC1=NN(C(=O)c2ccccc2C)C(c2ccccc2O)C1` (stereo not drawn): the IC50 in assay [1] stood at 104 µM; in assay [2] it was 95.2 µM; in assay [3], 106 µM; in assay [4], 50.5 µM; in assay [5], 24.5 µM. Also, the Ratio IC50 in assay [6] amounted to 2.1.

`CC1=NN(C(=O)Cc2ccc([N+](=O)[O-])cc2)C(c2ccccc2O)C1` (stereo not drawn): the concentration for half-maximal inhibition (IC50) in assay [1] came to 97.3 µM; in assay [2], 107 µM; in assay [3] it was 132 µM.

For `CC1=NN(C(=O)CCl)C(c2ccccc2O)C1` (stereo not drawn), the half-inhibitory concentration (IC50) in assay [1] came out at 26.8 µM; in assay [2] it was 47.9 µM; in assay [3], 20.1 µM; in assay [4], 20.4 µM; in assay [5] it was 9.5 µM. For the same compound, the Ratio IC50 in assay [6] turned out to be 2.1.

For the compound `CC1=NN(S(=O)(=O)c2ccccc2)C(c2ccccc2O)C1` (stereo not drawn), the concentration for half-maximal inhibition (IC50) was 66.4 µM in assay [1]; 57.2 µM in assay [2]; 50.6 µM in assay [3]; 31 µM in assay [4]; 17.3 µM in assay [5]. In addition, in assay [6], the Ratio IC50 worked out at 1.8.

`O=c1[nH]cc(F)c(=O)[nH]1` [FLUOROURACIL]: the half-maximal inhibitory concentration (IC50) in assay [1] amounted to 31.5 µM; in assay [2] it was 18.9 µM; in assay [3], 15.7 µM.

These data come from ChEMBL document CHEMBL1770100, “Design and synthesis of N-phenylacetyl (sulfonyl) 4,5-dihydropyrazole derivatives as potential antitumor agents” (Bioorg Med Chem Lett, 2011).
